The results in this text go back to ChEMBL document CHEMBL1687736, “Identification and biochemical characterization of small-molecule inhibitors of Clostridium botulinum neurotoxin serotype A” (Antimicrob Agents Chemother, 2009).

Active and inactive are the calls of the source. No cut-off for these calls is given here.

The target in series [1] is Botulinum neurotoxin type A (Clostridium botulinum) (UniProt P0DPI0). In words: Inhibition of Clostridium botulinum BoNT/A light chain-mediated SNAP-25 cleavage in mouse Neuro2a cells at 10 uM after 30 mins by Western blotting. Format: cell-based. On the technique in general: Immunoblotting shows a protein as a band on a membrane.
The target in series [2] is T1, Botulinum neurotoxin type A (Clostridium botulinum, UniProt P0DPI0). In words: Inhibition of protease activity of recombinant full-length Clostridium botulinum BoNT/A light chain after 5 mins by HPLC-based assay. Put shortly: (§1)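 Recombinant BoNT/A light chain, full-length at 140 nM or truncated (residues 1-425) at 620 nM final, with 0.8 mM 17-mer SNAP-25 (187-203) peptide in 50 mM HEPES pH 7.3. Inhibitor was added from DMSO at nine concentrations, then 5 min at 37°C. Stopped with 0.7% TFA, cleavage quantified by reverse-phase HPLC, and IC50 derived by log-probit analysis.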

For series [3], the target named is Botulinum neurotoxin type A (Clostridium botulinum) (UniProt P0DPI0). In words: Inhibition of Clostridium botulinum BoNT/A-mediated neuromuscular block in CD1 mouse phrenic nerve hemidiaphragm assessed as time required to 50% loss of twitch tension at 10 uM after 15 to 20 mins.
A short description of series [4]: Inhibition of zinc carboxypeptidase A at up to 20 uM. Put shortly:
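Carboxypeptidase A kit plate assay: CPA with compounds from DMSO at various concentrations, 5 min at 25°C, then stop solution and absorbance read at 350 nm. Percent inhibition was taken versus CPA with DMSO; potato tuber CPA inhibitor served as control. Two independent determinations, each in triplicate.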

Series [5] concerns the target T1, Botulinum neurotoxin type A. In words: Inhibition of protease activity of recombinant Clostridium botulinum BoNT/A (1 to 425) light chain after 5 mins by HPLC-based assay. Put shortly:
as §1

Series [6] has as its target Botulinum neurotoxin type A (Clostridium botulinum) (UniProt P0DPI0). In words: Inhibition of Clostridium botulinum BoNT/A light chain-mediated SNAP-25 cleavage in mouse Neuro2a cells at 15 uM after 30 mins by Western blotting. Format: cell-based.
Series [7] concerns the target T2, Botulinum neurotoxin type B (Clostridium botulinum) (UniProt P10844).
T2 sequence (whole entry): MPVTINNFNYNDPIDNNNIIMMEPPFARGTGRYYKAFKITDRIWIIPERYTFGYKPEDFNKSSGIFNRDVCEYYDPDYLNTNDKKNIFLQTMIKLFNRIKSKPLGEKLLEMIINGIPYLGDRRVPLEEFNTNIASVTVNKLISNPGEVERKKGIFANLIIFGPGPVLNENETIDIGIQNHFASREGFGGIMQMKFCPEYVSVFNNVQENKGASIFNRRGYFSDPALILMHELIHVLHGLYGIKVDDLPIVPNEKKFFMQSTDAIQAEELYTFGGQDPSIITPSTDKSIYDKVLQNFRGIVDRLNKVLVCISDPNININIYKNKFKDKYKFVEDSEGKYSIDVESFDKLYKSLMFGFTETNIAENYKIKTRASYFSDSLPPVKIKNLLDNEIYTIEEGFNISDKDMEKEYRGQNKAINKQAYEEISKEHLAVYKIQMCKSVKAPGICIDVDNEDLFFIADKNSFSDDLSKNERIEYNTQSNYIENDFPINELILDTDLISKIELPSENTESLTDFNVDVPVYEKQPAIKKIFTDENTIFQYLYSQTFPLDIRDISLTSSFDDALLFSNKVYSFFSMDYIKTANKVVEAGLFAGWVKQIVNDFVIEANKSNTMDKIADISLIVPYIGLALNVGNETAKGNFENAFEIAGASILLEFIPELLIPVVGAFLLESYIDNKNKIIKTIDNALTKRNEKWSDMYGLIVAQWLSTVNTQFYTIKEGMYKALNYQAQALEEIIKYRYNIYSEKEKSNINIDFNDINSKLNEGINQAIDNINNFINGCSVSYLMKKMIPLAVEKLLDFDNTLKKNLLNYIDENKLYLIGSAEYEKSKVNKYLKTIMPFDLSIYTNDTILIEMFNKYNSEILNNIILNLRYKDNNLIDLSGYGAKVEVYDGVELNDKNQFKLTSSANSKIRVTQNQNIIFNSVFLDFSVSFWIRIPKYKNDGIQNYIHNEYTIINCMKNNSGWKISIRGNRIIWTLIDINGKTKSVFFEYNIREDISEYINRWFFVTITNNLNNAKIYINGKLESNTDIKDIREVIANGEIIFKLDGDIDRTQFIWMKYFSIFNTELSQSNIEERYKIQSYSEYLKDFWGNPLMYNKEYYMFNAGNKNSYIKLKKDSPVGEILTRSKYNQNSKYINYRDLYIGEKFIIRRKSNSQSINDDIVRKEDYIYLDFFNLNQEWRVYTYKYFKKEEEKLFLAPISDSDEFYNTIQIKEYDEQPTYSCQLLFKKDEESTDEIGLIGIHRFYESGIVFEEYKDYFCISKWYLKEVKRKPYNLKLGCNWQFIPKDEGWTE
In words: Inhibition of protease activity of recombinant full-length Clostridium botulinum BoNT/B light chain at 20 uM after 5 mins by HPLC-based assay. Put shortly:
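Recombinant BoNT/B LC (30-40 nM) with 0.4 mM 35-mer human VAMP-2 (60-94) peptide, 1 mM DTT, 50 mM HEPES pH 7.3. Compound was added at 20 µM final without preincubation, then 5 min at 37°C. TFA stop, reverse-phase HPLC quantification of cleavage. Means ± SD of two independent assays.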

Series [8] deals with Botulinum neurotoxin type A (Clostridium botulinum) (UniProt P0DPI0). In words: Inhibition of protease activity of recombinant full-length Clostridium botulinum BoNT/A light chain at 200 uM after 5 mins by HPLC-based assay. Put shortly: (§2)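 Full-length recombinant BoNT/A LC (110-140 nM) with 0.8 mM SNAP-25 17-mer peptide in 50 mM HEPES pH 7.3. Compound was added from DMSO stock without preincubation, then LC, 5 min at 37°C. TFA stop, reverse-phase HPLC. Percent inhibition came from substrate cleaved with versus without compound; the 20 µM data are means ± SD of two independent assays.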

The target is the same in series [9]. In words: Inhibition of protease activity of recombinant full-length Clostridium botulinum BoNT/A light chain at 20 uM after 5 mins by HPLC-based assay. In a few lines: as §2
For series [10] the target is unchanged. In words: Inhibition of Clostridium botulinum BoNT/A-mediated neuromuscular block in CD1 mouse phrenic nerve hemidiaphragm assessed as time required to 50% loss of twitch tension at 0.5 uM after 15 to 20 mins.
Series [11] has the same target. In words: Inhibition of Clostridium botulinum BoNT/A-mediated neuromuscular block in CD1 mouse phrenic nerve hemidiaphragm assessed as time required to 50% loss of twitch tension at 20 uM after 15 to 20 mins.
Series [12] addresses T1, Botulinum neurotoxin type A. In words: Binding affinity to Clostridium botulinum BoNT/A.
The target of series [13] is Botulinum neurotoxin type A (Clostridium botulinum) (UniProt P0DPI0). In words: Inhibition of Clostridium botulinum BoNT/A-mediated neuromuscular block in CD1 mouse phrenic nerve hemidiaphragm assessed as time required to 50% loss of twitch tension at 5 uM after 15 to 20 mins.
Series [14] is described as follows: Cytotoxicity against mouse Neuro2a cells at >= 10 uM. Particulars: n2a. Format: cell-based.

Chain of Botulinum neurotoxin type A (Clostridium botulinum) (P0DPI0 2-448 limits assumed): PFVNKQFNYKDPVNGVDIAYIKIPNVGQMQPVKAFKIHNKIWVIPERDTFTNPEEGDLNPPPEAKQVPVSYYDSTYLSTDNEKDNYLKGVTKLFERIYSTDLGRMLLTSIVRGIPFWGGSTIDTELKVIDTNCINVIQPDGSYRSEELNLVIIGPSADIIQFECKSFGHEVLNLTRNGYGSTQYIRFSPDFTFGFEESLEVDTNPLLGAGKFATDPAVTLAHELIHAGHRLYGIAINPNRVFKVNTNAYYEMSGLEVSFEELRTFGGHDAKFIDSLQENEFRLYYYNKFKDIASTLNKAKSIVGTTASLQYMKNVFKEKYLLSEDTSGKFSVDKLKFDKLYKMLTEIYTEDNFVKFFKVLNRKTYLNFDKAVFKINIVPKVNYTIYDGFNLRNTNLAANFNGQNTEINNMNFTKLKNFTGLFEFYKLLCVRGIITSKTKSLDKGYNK
T1 sequence (P0DPI0 2-448 limits assumed): as above

`Oc1c(C(Nc2ccccn2)c2ccccc2)ccc2cccnc12` (racemic): in [1], the inhibition (commonly the relative decrease from the control value, in per cent) is “Active”. The half-maximal inhibitory concentration (IC50) (usually the concentration needed to halve the response being measured) in series [2] stood at 1.6 µM; in series [5], 1.5 µM. In addition, the TIME in [3] is 4.44 h. Further, the result in [4] was inactive. In [6], the outcome was Active. In addition, the inhibition in series [7] worked out at 8.8%.
In the case of `Oc1c(C(Nc2cccnc2)c2ccccc2F)ccc2cccnc12` (racemic), the values for the inhibition in series [1], in series [7] and in series [8] were 68%, 16.8% and 92.8%, respectively. For the same compound, the results for the half-inhibitory concentration (IC50) in series [2] and in [5] were 3.9 µM and 2.4 µM, respectively. In addition, in series [3], the TIME amounted to 4.68 h. Also, the outcome in [4] was inactive. In series [6], the result was Active.
As to `O=C1c2ccccc2C(=O)N1CNc1ccccc1/C(=N/Nc1ccc([N+](=O)[O-])cc1[N+](=O)[O-])c1ccccc1`, the inhibition was determined as 49% in series [9] and 82% in [8].
With `O=[N+]([O-])c1cccc(CN(Cc2cccc([N+](=O)[O-])c2O)c2ccccc2)c1O`, the inhibition in [9] stood at 37%; in series [8], 75%.
Take `Cc1ccc(NC(=O)/C(CC(=O)c2sc(Nc3ccccc3Cl)nc2C)=N/Nc2ccc([N+](=O)[O-])cc2[N+](=O)[O-])c(C)c1`: the inhibition in [9] was found to be 51%; in series [8] it was 85%.
For the compound `CC(CO)(Nc1ccc([N+](=O)[O-])cc1[N+](=O)[O-])C(=O)O` (racemic), the figures for the inhibition in series [9] and in series [8] were 29% and 65%, respectively.
For `CCOc1ccc(C(Nc2cccnc2)c2cc(Cl)c3cccnc3c2O)cc1` (racemic), the inhibition result in series [1] was “Active”. Further, the figures for the IC50 in [2] and in series [5] were 2.1 µM and 1.6 µM, respectively. For the same compound, the TIME in [10] came out at 4.52 h. In series [4], the outcome was inactive. In [6], the result was Active. The inhibition stood at 31.2% in series [7] and 96.2% in series [8].
As to Ac-CRATKML-NH2, in [11], the result was inactive and the TIME came out at 0.878 h. In addition, the affinity in series [12], expressed as Ki, was 1.9 µM.
On to `Oc1c(C(Nc2cccnc2)c2ccc(C(F)(F)F)cc2)ccc2cccnc12` (racemic), for which the inhibition result in series [1] was “Active”. The 50% inhibitory concentration (IC50) in series [2] was determined as 4.7 µM; in [5], 5 µM. Further, the outcome in [4] was inactive. Also, the outcome in [6] was Active. Also, the TIME in series [13] is 3.6 h. The inhibition in [7] was determined as 30.2%; in series [8], 92.7%.
With `Cc1ccc([N+](=O)[O-])cc1NC(=O)NNC(=O)CNC(=O)NCc1ccco1`, the inhibition in series [9] worked out at 52%; in series [8], 75%.
As for `O=[N+]([O-])c1ccc(NC(c2ccccc2)c2ccc3cccnc3c2O)cc1` (racemic), the inhibition amounted to 52% in series [9] and 87% in series [8]. Besides, in series [14], the Activity entry is on record as “Toxic”.
For `O=[N+]([O-])c1ccc(NCCNc2ccc([N+](=O)[O-])cc2)cc1`, the results for the inhibition in series [9] and in [8] were 44% and 80%, respectively.
`Oc1c(C(Nc2cccc3cccnc23)c2ccccc2)ccc2cccnc12` (racemic): the figures for the inhibition in series [1], in [7] and in [8] were 66%, 6.9% and 91.9%, respectively. The IC50 in series [2] amounted to 3.2 µM; in [5], 3.9 µM. Further, the TIME in series [11] stood at 1.09 h. The outcome in series [4] was inactive. Moreover, the result in [6] was Active.
